This passage reports inhibition results from ChEMBL document CHEMBL3085669, “Design, synthesis and structure-activity relationship of novel Relacin analogs as inhibitors of Rel proteins” (Eur J Med Chem, 2013).

Activity calls are given as the source filed them. The calls are words filed in the database; no cut-off is given here.

The subject of assay [1] is Escherichia coli. In words: Inhibition of Escherichia coli relA assessed as inhibition of (p)ppGpp synthesis at 1 mM by autoradiography in presence of [alpha32]GTP. The method in brief:
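Purified E. coli RelA assayed in vitro with inhibitor at 1 mM.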

The subject of assay [2] is Bacillus subtilis. In words: Inhibition of Bacillus subtilis relA assessed as reduction in (p)ppGpp level at 2 mM incubated for 15 mins prior to SHX addition measured after 5 to 10 mins by autoradiography. The method in brief:
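B. subtilis cells grown with inhibitor at 2 mM. Stringent response then induced by adding serine hydroxamate, and intracellular (p)ppGpp measured afterwards.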

The subject of assay [3] is Deinococcus radiodurans. In words: Inhibition of Deinococcus radiodurans rel/spo assessed as inhibition of (p)ppGpp synthesis by autoradiography in presence of [alpha32]GTP. The procedure, abridged: (§1)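 Cell-free assay on purified Rel enzymes (Rel/Spo from D. radiodurans, RelA from E. coli), with inhibitor tested across varying concentrations.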
The test system of assay [4] is Escherichia coli. Kind of assay: Inhibition of Escherichia coli relA assessed as inhibition of (p)ppGpp synthesis by autoradiography in presence of [alpha32]GTP. The procedure, abridged:
as §1

As for `CC(C)C(=O)Nc1nc2c(ncn2[C@H]2C[C@H](OC(=O)NCCCCCC(=O)O)[C@@H](COC(=O)NCCCCCC(=O)O)O2)c(=O)[nH]1`, the inhibition in assay [1] is 25.6%.

Take `CC(C)C(=O)Nc1nc2c(ncn2[C@H]2C[C@H](OC(=O)NCCN(C)C)[C@@H](COC(=O)NCCN(C)C)O2)c(=O)[nH]1`: the inhibition in assay [1] came to 31.2%.

On to `CC(C)C(=O)Nc1nc2c(ncn2[C@H]2C[C@H](OC(=O)N[C@@H](CCC(=O)O)C(=O)O)[C@@H](COC(=O)NCC(=O)O)O2)c(=O)[nH]1`, for which the inhibition in assay [1] was 50.4%.

For `CC(C)C(=O)Nc1nc2c(ncn2[C@H]2C[C@H](OC(=O)NCC(=O)O)[C@@H](COC(=O)NCC(=O)O)O2)c(=O)[nH]1`, the inhibition entry in assay [2] was “Active”. The inhibition in assay [1] came to 51.1%.

`CC(C)C(=O)Nc1nc2c(ncn2[C@H]2C[C@H](OC(=O)N(CCCN(C)C)CCCN(C)C)[C@@H](COC(=O)N(CCCN(C)C)CCCN(C)C)O2)c(=O)[nH]1`: the inhibition in assay [1] is 12%.

`CC(C)C(=O)Nc1nc2c(ncn2[C@H]2C[C@H](OC(=O)NCC(=O)NCC(=O)O)[C@@H](COC(=O)NCC(=O)NCC(=O)O)O2)c(=O)[nH]1`: in assay [1], the inhibition turned out to be 66.3%.

Turning to `CC(C)C(=O)Nc1nc2c(ncn2[C@H]2C[C@H](OC(=O)NC(CCC(=O)O)C(=O)NC(CCC(=O)O)C(=O)O)[C@@H](COC(=O)NC(CCC(=O)O)C(=O)NC(CCC(=O)O)C(=O)O)O2)c(=O)[nH]1` (stereo partly drawn), the inhibition result in assay [3] was “Dose-dependent effect”; in assay [4], “Dose-dependent effect”; in assay [1] it was 80.4%. The inhibition result in assay [2] is “Active”.

Turning to `CC(C)C(=O)Nc1nc2c(ncn2[C@H]2C[C@H](OC(=O)NC(CCC(=O)O)C(=O)O)[C@@H](COC(=O)N[C@@H](CCC(=O)O)C(=O)O)O2)c(=O)[nH]1` (stereo partly drawn), in assay [1], the inhibition was 50.6%.

In the case of `CC(C)C(=O)Nc1nc2c(ncn2[C@H]2C[C@H](OC(=O)NCC(=O)O)[C@@H](COC(=O)N[C@@H](CCC(=O)O)C(=O)O)O2)c(=O)[nH]1`, in assay [1], the inhibition is 52.1%.
